Screens (PubChem)
SENP8 block-1: inhibitors of human SENP8 protease | Q96LD8 | recombinant SENP8, Nedd8 substrate fluorescence | inhibition, % at 20 µM | 360,000 compounds, 0.64% hits; in the data active = inhibition mostly above about 40%, no sharp cut-off; inactive = mostly below about 27%
UBC13 polyUb: blocks human UBC13 polyubiquitin chain formation; TR-FRET; inhibition, % at 20 µM; 330,000 compounds, 0.47% hits; AID 485273; in the data active = inhibition above about 45%, passing the limit was not always enough
Apaf1 inhib: blocks human Apaf-1 apoptosome activity; reconstituted apoptosome caspase-3 activity, DEVD-Rh110 fluorescence; O14727; AID 489030; 330,000 compounds, 0.71% hits; inhibition, % at 20 µM; active = inhibition of at least 40% at 20 µM
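Assay system – apoptosome proteins · Medium – Hepes buffer, pH 7.5 · Also added – cytochrome c with DEVD-Rh110 · Timing – 30 min compound preincubation, 50 min activation, room temperature · Detection – Rh110 fluorescence, excitation 480 nm, emission 540 nm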
SENP6 inh: blocks the human protease SENP6 | Q9GZR1 | 330,000 compounds, 1.8% hits | Recombinant SENP6 catalytic domain, aminoluciferin luminescence | AID 2599 | inhibition, % at 10 µM;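 active = inhibition above about 50% at the single tested dose, limit read from the data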
Target sequence (Q9GZR1 628-1112 limits assumed): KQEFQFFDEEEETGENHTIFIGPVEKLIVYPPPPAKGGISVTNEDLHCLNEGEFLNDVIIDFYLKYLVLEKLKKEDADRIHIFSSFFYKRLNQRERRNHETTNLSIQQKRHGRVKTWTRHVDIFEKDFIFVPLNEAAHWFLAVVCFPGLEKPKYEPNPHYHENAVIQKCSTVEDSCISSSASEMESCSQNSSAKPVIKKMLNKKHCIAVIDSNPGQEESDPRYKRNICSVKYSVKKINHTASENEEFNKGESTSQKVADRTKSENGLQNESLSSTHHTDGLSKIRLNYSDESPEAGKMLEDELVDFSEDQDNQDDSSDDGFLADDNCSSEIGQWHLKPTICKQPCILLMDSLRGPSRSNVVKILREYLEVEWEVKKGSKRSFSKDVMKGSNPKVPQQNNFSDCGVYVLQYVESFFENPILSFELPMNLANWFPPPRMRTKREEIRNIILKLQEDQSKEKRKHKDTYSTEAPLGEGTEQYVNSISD
SENP8 block-2: inhibitors of human SENP8 protease; Q96LD8; purified SENP8, Z-RLRGG-aminoluciferin cleavage, luminescence; inhibition, % at 10 µM; 330,000 compounds, 1.2% hits; AID 2540; in the data active = inhibition above about 50%
SENP7 block: SENP7 protease inhibition; Q9BQF6; recombinant SENP7, Z-RLRGG-aminoluciferin luminescence, 40 min; inhibition, % at 5 µM; 330,000 compounds, 1.5% hits; AID 434973;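 active = inhibition above about 50% at the single test dose, limit read from the data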
Casp3 UBC13 ctr: caspase-3 inhibition (UBC13 counter-screen). inhibition, % at 20 µM. AID 488856. shares compounds with UBC13 polyUb. 1,400 compounds, 4% hits. Recombinant caspase-3, Caspase-Glo 3/7 luminescence, 60 min;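 active = mean inhibition across replicates above about 26%, limit read from the data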
UBC13 conf: human UBC13 polyubiquitin inhibition, confirmed. UBC13 polyubiquitination, TR-FRET, biochemical. inhibition, % at 10 µM. shares compounds with UBC13 polyUb. AID 488859. 1,400 compounds, 68% hits; in the data active = inhibition above about 45%
Apaf-1 inh conf2: Apaf-1 inhibition, single-dose confirmed; shares compounds with Apaf1 inhib; reconstituted apoptosome, caspase-3 DEVD-Rh110 fluorescence; inhibition, % at 20 µM; 1,800 compounds, 25% hits;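 active = mean inhibition of at least 40% at 20 µM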
Rh110 quench: interferes with Rh110 fluorescence, flagging false Apaf-1 inhibitors. shares compounds with Apaf1 inhib. 1,800 tested, under 10 active. Rh110 fluorescence interference, quenched caspase reaction. AID 504615. activation (fluorescence interference), % at 20 µM;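 active = signal rise of 40% or more at 20 µM, treated as a fluorescence artifact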
Fluor interf inh: counter-screen for Apaf-1 inhibitors: fluorescence interference, dose response; AID 588538; fluorescence interference counterscreen, Apaf-1 assay format; IC50, µM; 460 tested, under 10 active; shares compounds with Apaf1 inhib; call rule not given here
Of the large screens only hits and unclear results are named; the others gave an inactive call (follow-up assays come after a bar, where shown). Hits are enriched below; roughly 3% of the tested compounds scored in any of these assays.

NC1=NC[C@H](Cc2ccc(O)cc2)N1CCC12CC3CC(CC(C3)C1)C2	UBC13 polyUb 77.6, Apaf1 inhib 49.4 | Casp3 UBC13 ctr inactive | UBC13 conf 58.0 | Apaf-1 inh conf2 inactive | Rh110 quench inactive
CCc1nc2ccc(C(=O)Nc3cccc(NS(C)(=O)=O)c3)cn2c1N(C)Cc1nccn1C	none (no result: UBC13 polyUb, Apaf1 inhib, SENP6 inh, SENP8 block-2, SENP7 block)
CC1(C(=O)Nc2ccc3c(c2)OCCO3)CSCC(=O)N1CCc1ccccc1F (centres undefined)	none (no result: UBC13 polyUb, Apaf1 inhib, SENP6 inh, SENP8 block-2, SENP7 block)
CC/C(=C(\c1ccccc1)c1ccc(OCCN(C)C)cc1)c1ccccc1	UBC13 polyUb 77.6, Apaf1 inhib 72.2 | Casp3 UBC13 ctr inactive | UBC13 conf 65.3 | Apaf-1 inh conf2 inactive | Rh110 quench inactive
COC(=O)c1c(NC(=O)c2nc3ccccc3s2)sc2c1CC(C)(C)NC2(C)C	UBC13 polyUb 97, Apaf1 inhib 58 | Casp3 UBC13 ctr inactive | UBC13 conf 87 | Apaf-1 inh conf2 inactive | Rh110 quench inactive
CCN1C(=O)CC(c2ccccc2)N(C2CCCC2)c2nc(Nc3ccc(C(=O)NC4CCN(C)CC4)cc3OC)ncc21 (centres undefined)	UBC13 polyUb 61.0, Apaf1 inhib 69.5 | Casp3 UBC13 ctr inactive | UBC13 conf inactive | Apaf-1 inh conf2 inactive | Rh110 quench inactive
C#CCOCCOCCOCCNc1nc(N2CCOCC2)nc(N2CCN(C(=O)[C@H](CCCCN)n3cc(CN)nn3)CC2)n1	UBC13 polyUb 96, Apaf1 inhib 49 | Casp3 UBC13 ctr inactive | UBC13 conf 89 | Apaf-1 inh conf2 inactive | Rh110 quench inactive
Cn1c(=N)n(CC(=O)c2ccccc2)c2ccccc21	none
CC(C)(C)C1CCN2CCC[C@](c3ccccc3)(C1)C2OCCCO (some centres undefined)	none (no result: UBC13 polyUb, Apaf1 inhib, SENP6 inh, SENP8 block-2, SENP7 block)
CCOc1ccc(C(=O)Nc2sc3c(c2C(=O)OC)CC(C)(C)NC3(C)C)cc1	UBC13 polyUb 52, Apaf1 inhib 41 | Casp3 UBC13 ctr inactive | UBC13 conf inactive | Apaf-1 inh conf2 inactive | Rh110 quench inactive
C#CCOCCOCCOCCNc1nc(N2CCN(C(=O)[C@H](CCCCN)n3cc(CN)nn3)CC2)nc(N2CCN(C(=O)[C@H](CCCCN)n3cc(CN)nn3)CC2)n1	UBC13 polyUb 103, Apaf1 inhib 44 | Casp3 UBC13 ctr inactive | UBC13 conf 112 | Apaf-1 inh conf2 inactive | Rh110 quench inactive
O=C(c1ccc(C(=O)N2CCCc3ccccc32)s1)N1CCCc2ccccc21	none
Cc1cn([C@H]2C[C@H](O)[C@@H](CNC=O)O2)c(=O)[nH]c1=O	none (no result: UBC13 polyUb, Apaf1 inhib, SENP6 inh, SENP8 block-2, SENP7 block)
CCC(C)(C)c1ccc(OCCCC[n+]2cccc(C)c2C)c(C(C)(C)CC)c1	UBC13 polyUb 81.8, Apaf1 inhib 68.8 | Casp3 UBC13 ctr inactive | UBC13 conf 99.6 | Apaf-1 inh conf2 54.0 | Rh110 quench inactive | Fluor interf inh inactive
C#CCOCCOCCOCCNc1nc(N2CCN(C(=O)CCCCCCCCCCNC(=O)[C@H](CCCCN)n3cc(CCO)nn3)CC2)nc(N2CCN(C(=O)CCCCCCCCCCNC(=O)[C@H](CCCCN)n3cc(CCCC(=O)O)nn3)CC2)n1	UBC13 polyUb 117, Apaf1 inhib 59 | Casp3 UBC13 ctr inactive | UBC13 conf 111 | Apaf-1 inh conf2 inactive | Rh110 quench inactive
COc1ccc(Cc2c(-c3ccc(C)cc3)nc3c4ccccc4ccn23)c(C)c1	none (no result: UBC13 polyUb, Apaf1 inhib, SENP6 inh, SENP8 block-2, SENP7 block)
